Series [1] addresses T1, Glucocorticoid receptor (Homo sapiens, UniProt P04150).
T1 sequence (P04150 whole entry): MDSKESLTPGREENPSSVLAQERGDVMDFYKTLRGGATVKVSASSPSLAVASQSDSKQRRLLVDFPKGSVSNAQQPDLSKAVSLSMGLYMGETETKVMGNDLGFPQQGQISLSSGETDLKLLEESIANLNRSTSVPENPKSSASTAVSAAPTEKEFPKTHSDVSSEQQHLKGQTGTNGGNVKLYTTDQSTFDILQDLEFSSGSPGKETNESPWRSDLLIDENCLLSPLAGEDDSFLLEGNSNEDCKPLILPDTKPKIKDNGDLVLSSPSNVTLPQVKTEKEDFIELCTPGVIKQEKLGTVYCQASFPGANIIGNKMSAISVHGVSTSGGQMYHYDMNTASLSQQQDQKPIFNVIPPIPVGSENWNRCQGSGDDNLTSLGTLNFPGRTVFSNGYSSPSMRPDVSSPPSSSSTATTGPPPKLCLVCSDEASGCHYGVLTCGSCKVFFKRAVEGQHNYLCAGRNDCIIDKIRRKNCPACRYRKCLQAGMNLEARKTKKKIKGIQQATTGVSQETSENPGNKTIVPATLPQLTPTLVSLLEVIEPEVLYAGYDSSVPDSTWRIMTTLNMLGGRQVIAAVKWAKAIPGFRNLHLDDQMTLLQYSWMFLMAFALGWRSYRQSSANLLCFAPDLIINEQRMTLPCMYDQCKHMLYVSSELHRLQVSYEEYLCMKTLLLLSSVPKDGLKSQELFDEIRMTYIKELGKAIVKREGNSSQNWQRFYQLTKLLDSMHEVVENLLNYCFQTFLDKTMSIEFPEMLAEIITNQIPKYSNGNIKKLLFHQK
The series can be described thus: Antagonist activity at glucocorticoid receptor in human HepG2 cells assessed as inhibition of dexamethasone-induced tyrosine amino transferase activity preincubated for 30 mins followed by dexamethasone addition measured after 20 hrs. Type of series: cell-based.

Series [2] is described as follows: Cmax in Sprague-Dawley CD-1 rat plasma at 3 mg/kg, po administered as cassette dose via gavage measured up to 24 hrs by LC/MS analysis. The arrangement: dose 3 mg/kg, route oral. Type of series: ADME, organism-based. In a few lines: (§1)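 Three male Sprague Dawley CD-1 rats (220-250g) with jugular vein catheters; three test compounds plus a reference dosed together by oral gavage, 3mg/kg each, in DMSO:0.5% methylcellulose 10:90 (0.6mg/mL per compound), 5mL/kg. Plasma sampled pre-dose and at 0.25, 0.5, 1, 2, 4, 6, 8, 24 h; LC/MS.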

Series [3] in a line: AUC in Sprague-Dawley CD-1 rat plasma at 3 mg/kg, po administered as cassette dose via gavage measured up to 24 hrs by LC/MS analysis. Type of series: ADME, organism-based. The arrangement: time < 24 hr, dose 3 mg/kg, route oral. The essentials: as §1
In series [4] the target is T1, Glucocorticoid receptor. Briefly: Displacement of fluormone GS Red from human glucocorticoid receptor after 4 hrs by fluorescence polarization assay. (Polarisation of emitted light reports the rotation of a fluorescent probe.)

The structures appear in SMILES notation. pKi: −log10 of the molar value.

As usually defined, the pKi is −log10 of the Ki, conventionally taken in molar units. What is called Cmax is the highest concentration seen after dosing. For orientation: AUC means the area under the concentration-time curve, a measure of exposure. Read a low AUC as less exposure. With `CCn1cc(S(=O)(=O)N2CCC3=Cc4c(cnn4-c4ccc(F)cc4)C[C@]3(C(=O)c3cc(C(F)(F)F)ccn3)C2)cn1`, the pKi in series [1] was 8.34. The compound further yielded a Cmax in series [2] of 126 ng/mL. The compound further registered an AUC at 24 h in series [3] of 701 ng·h/mL.

On to `Cc1c(S(=O)(=O)N2CCC3=Cc4c(cnn4-c4ccc(F)cc4)C[C@]3(C(=O)c3cc(C(F)(F)F)ccn3)C2)cnn1C`, for which the pKi in series [1] is 7.92. In series [2], the Cmax was determined as 110 ng/mL. In series [3], the area under the curve (AUC) at 24 h is 283 ng·h/mL.

As to `Cn1nncc1S(=O)(=O)N1CC[C@H]2Cc3c(cnn3-c3ccc(F)cc3)C[C@]2(C(=O)c2cc(C(F)(F)F)ccn2)C1`, the pKi in series [1] was 6.92.

For the compound `Cn1ncc(S(=O)(=O)N2CCC3=Cc4c(cnn4-c4ccc(F)cc4)C[C@]3(C(=O)c3cc(C(F)(F)F)ccn3)C2)n1` [NENOCORILANT], the negative-log Ki (pKi) in series [1] is 8.51. In addition, the Cmax in series [2] was 255 ng/mL. In series [3], this compound displayed an AUC at 24 h of 860 ng·h/mL.

`O=C(c1ccccn1)[C@]12Cc3cnn(-c4ccc(F)cc4)c3C=C1CCN(S(=O)(=O)c1ccc(C(F)(F)F)c(F)c1)C2` showed a Cmax in series [2] of 125 ng/mL. The compound further had an AUC at 24 h in series [3] of 726 ng·h/mL.

Take `Cc1cnc(C(=O)[C@]23Cc4cnn(-c5ccc(F)cc5)c4C=C2CCN(S(=O)(=O)c2cccc(C(F)(F)F)c2)C3)s1`: the pKi in series [4] was 9.54; in series [1] it was 8.00.

Regarding `Cn1nncc1S(=O)(=O)N1CCC2=Cc3c(cnn3-c3ccc(F)cc3)C[C@]2(C(=O)c2cc(C(F)(F)F)ccn2)C1`, in series [1], the pKi is 7.51.

As for `Cc1ccnc(C(=O)[C@]23Cc4cnn(-c5ccc(F)cc5)c4C=C2CCN(S(=O)(=O)c2cc(F)cc(F)c2)C3)c1`, the negative-log Ki (pKi) in series [4] was 9.85; in series [1], 8.37.

`N#Cc1cccc(S(=O)(=O)N2CCC3=Cc4c(cnn4-c4ccc(F)cc4)C[C@]3(C(=O)c3ccccn3)C2)c1` yielded a peak concentration (Cmax) in series [2] of 140 ng/mL. In series [3], this compound registered an AUC at 24 h of 239 ng·h/mL.

For the compound `O=C(c1cc(C(F)(F)F)ccn1)[C@]12Cc3cnn(-c4ccc(F)cc4)c3C=C1CCN(S(=O)(=O)c1cn[nH]c1)C2`, the pKi in series [1] was 8.12.

As to `Cn1cc(S(=O)(=O)N2CCC3=Cc4c(cnn4-c4ccc(F)cc4)C[C@]3(C(=O)c3cc(C(F)(F)F)ccn3)C2)nn1`, the negative-log Ki (pKi) in series [1] was 8.01. The compound also gave a Cmax in series [2] of 91.5 ng/mL. This compound gave an AUC at 24 h in series [3] of 450 ng·h/mL.

In the case of `O=C(c1ccccn1)[C@]12Cc3cnn(-c4ccc(F)cc4)c3C=C1CCN(S(=O)(=O)c1ccc(C(F)(F)F)cc1)C2` [DAZUCORILANT], the pKi in series [1] was 7.92.

`O=C(c1ccccn1)[C@]12Cc3cnn(-c4ccc(F)cc4)c3C[C@@H]1CCN(S(=O)(=O)c1cccc(C(F)(F)F)c1)C2`: the pKi in series [1] is 7.36.

For `Cn1ccc(S(=O)(=O)N2CC[C@H]3Cc4c(cnn4-c4ccc(F)cc4)C[C@]3(C(=O)c3cc(C(F)(F)F)ccn3)C2)n1`, in series [1], the negative-log Ki (pKi) is 7.62.

Take `Cn1cc(S(=O)(=O)N2CCC3=Cc4c(cnn4-c4ccc(F)cc4)C[C@]3(C(=O)c3ccccn3)C2)cn1`: in series [1], the pKi is 7.55. The Cmax in series [2] is 150 ng/mL. In addition, in series [3], the area under the curve (AUC) at 24 h was determined as 780 ng·h/mL.

`O=C(c1ccccn1)[C@]12Cc3cnn(-c4ccc(F)cc4)c3C=C1CCN(S(=O)(=O)c1ccc(F)c(F)c1)C2` gave a Cmax in series [2] of 215 ng/mL. The same compound came in with an AUC at 24 h in series [3] of 974 ng·h/mL.

`Cn1cc(S(=O)(=O)N2CC[C@H]3Cc4c(cnn4-c4ccc(F)cc4)C[C@]3(C(=O)c3cc(C(F)(F)F)ccn3)C2)cn1`: the pKi in series [1] is 7.47.

With `CCn1nccc1S(=O)(=O)N1CC[C@H]2Cc3c(cnn3-c3ccc(F)cc3)C[C@]2(C(=O)c2cc(C(F)(F)F)ccn2)C1`, the pKi in series [1] was 7.17.

Take `Cc1n[nH]c(C)c1S(=O)(=O)N1CCC2=Cc3c(cnn3-c3ccc(F)cc3)C[C@]2(C(=O)c2cc(C(F)(F)F)ccn2)C1`: in series [1], the pKi was 7.16.

Consider `Cn1cc(S(=O)(=O)N2CC[C@H]3Cc4c(cnn4-c4ccc(F)cc4)C[C@]3(C(=O)c3cc(C(F)(F)F)ccn3)C2)nn1`, for which the pKi in series [1] was 7.22.

`Cc1cccc(S(=O)(=O)N2CCC3=Cc4c(cnn4-c4ccc(F)cc4)C[C@]3(C(=O)c3ccccn3)C2)c1` registered a Cmax in series [2] of 31 ng/mL. For the same compound, the AUC at 24 h in series [3] was 83 ng·h/mL.

Source of the values: ChEMBL document CHEMBL4049426, “Identification of the Clinical Candidate (R)-(1-(4-Fluorophenyl)-6-((1-methyl-1H-pyrazol-4-yl)sulfonyl)-4,4a,5,6,7,8-hexahydro-1H-pyrazolo[3,4-g]isoquinolin-4a-yl)(4-(trifluoromethyl)pyridin-2-yl)methanone (CORT125134): A Selective Glucocorticoid Receptor (GR) Antagonist” (J Med Chem, 2017).
